Screening results deposited in PubChem by several laboratories.
Shown are actives, neighbours in structure and some others; about 2.8% of the full set was active somewhere.
Measles CPE: protection of cells from measles virus; Measles virus-infected cells, CPE protection, absorbance; protection (pct of control), % at 4 µM; 1.5% of 140,000 active; AID 841; in the data active means protection mostly above about 24%, no sharp cut-off; inactive means mostly below about 26%
NPY Y1 blocker: NPY-Y1 (human) receptor antagonism. HEK293-CNG Y1 cells, membrane potential fluorescence; NPY at EC95, then isoproterenol. inhibition, % at 3.6 µM. 1% of 200,000 active. AID 1040;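 active means inhibition above the campaign mean inhibition of all tested compounds plus 3 SD, cut at about 20% in these data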;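 further: 0% = DMSO wells given NPY plus isoproterenol and 100% = isoproterenol alone without NPY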
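Assay system: HEK293 Y1/CNG channel cell line; Doses: single compound dose of 3.6 µM, 0.4% DMSO; Timing: dye 3 h, compound 60 min room temperature, stimulation 45 min; Technique: Membrane-potential fluorescent dye readout; Measure: % inhibition of NPY effect.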
NPY-Y1 PAM-ag: potentiators or agonists of human neuropeptide Y receptor Y1; NPY-Y1 expressing cells, potentiator/agonist activation; activation, % at 3.6 µM; 0.37% of 220,000 active; AID 1304; in the data active means activation above about 33%, passing the limit was not always enough;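 further: cells stimulated with NPY at EC10 then isoproterenol at EC100; 0% = low agonist plus stimulus and 100% = saturating agonist plus stimulus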
NPY-Y2 antag: antagonists of human neuropeptide Y receptor Y2 | AID 793 | P49146 | NPY-Y2 expressing cells, antagonist mode | inhibition, % at 2.7 µM | 0.99% of 140,000 active; in the data active means inhibition above about 17%;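 further: 0% = vehicle with agonist challenge and 100% = reference antagonist with challenge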
Rad51 HR inh: Rad51 (human) homologous recombination inhibition. 0.085% of 200,000 active. hRad51 DNA strand exchange, fluorescence dequenching. inhibition, % at 10 µM. Q06609;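 active means inhibition above 40% at the single screening dose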;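 further: 0% = DMSO control wells and 100% = blanks with heterologous ssDNA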
Target sequence (Q06609 whole entry, looked up): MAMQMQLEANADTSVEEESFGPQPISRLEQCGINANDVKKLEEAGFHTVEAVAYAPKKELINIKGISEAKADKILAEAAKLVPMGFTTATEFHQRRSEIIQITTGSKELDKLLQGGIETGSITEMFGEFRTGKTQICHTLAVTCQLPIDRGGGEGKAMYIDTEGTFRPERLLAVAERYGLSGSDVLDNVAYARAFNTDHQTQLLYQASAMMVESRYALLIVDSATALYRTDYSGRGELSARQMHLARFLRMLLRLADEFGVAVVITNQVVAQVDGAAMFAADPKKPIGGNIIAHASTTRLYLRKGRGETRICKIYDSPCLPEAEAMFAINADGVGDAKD
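Material: Human Rad51 nucleoprotein filaments preassembled on unlabelled ssDNA | Also added: Labelled 47-mer dsDNA for strand exchange | Dosing: Single dose, 10 µM final compound | Schedule: 30-min compound preincubation and 15-min exchange, both room temperature | Technique: Fluorescence dequenching at 485/520 nm | Measure: Percent inhibition relative to plate controls and blanks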
NPY2 pot ag: human NPY-Y2 potentiation or agonism, primary screen; 0.45% of 220,000 active; P49146; activation, % at 3.6 µM; cells expressing NPY-Y2, potentiator/agonist read-out; AID 1359; in the data active means activation above about 27%;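 further: cells stimulated with NPY near EC25 plus isoproterenol at EC100; 0% = vehicle plus submaximal agonist and 100% = vehicle plus saturating agonist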
An asterisk follows results filed as active; nt = no result given.

SMILES	Measles CPE	NPY Y1 blocker	NPY-Y1 PAM-ag	NPY-Y2 antag	Rad51 HR inh	NPY2 pot ag
O=C(N/N=C/c1cccc([N+](=O)[O-])c1)C1CC(=O)N(c2ccc(Cl)cc2)C1 (centres undefined)	72*	19	-5	1	1	4
Cc1ccc(COc2ccc(Br)cc2/C=N/O)cc1	15	14	-22	15	2	-25
S=c1nc(-c2ccccc2)n(Cc2ccco2)c2c1CCCC2	31	29*	-13	16	-13	3
CCC(=O)N1CCc2cc(S(=O)(=O)N3CCc4ccccc4C3)ccc21	28*	-8	8	-2	1	5
O=C(NC1CCCCC1)N1CCC(n2cnc3ccccc32)CC1	76*	2	-5	0	2	14
CCC(C)c1ccc(NC(=S)Nc2ccc(OC)cc2)cc1 (centres undefined)	9	4	-3	2	4	4
CC(=O)N(C(C)=O)N1C(=O)C2C3c4ccccc4C(c4ccccc43)C2C1=O (centres undefined)	nt	-1	2	nt	28	-2
COc1cccc(-n2sc3c(c2=S)-c2cc(OC)ccc2NC3(C)C)c1	13	-5	49*	-3	-13	39*
CN1CCc2c1nc1ccccc1c2N=C1CCCN1Cc1ccccc1	4	22*	-46	22*	nt	-16
O/N=C/c1ccc(OCc2ccccc2)c(Cl)c1	3	3	7	1	-43	4
CC(=O)NNS(=O)(=O)c1ccc(-c2cc(C(F)(F)F)n(C)n2)s1	nt	nt	12	nt	nt	12
COc1ccccc1OC(=O)c1ccc(S(=O)(=O)N(C)C)cc1	44*	-7	1	-3	-12	5
Cc1ccc(C2(c3ccc(C)cc3)CC2C(=O)Nc2ccc([N+](=O)[O-])cc2O)cc1 (centres undefined)	4	-5	12	-3	-3	45*
Cc1ccc(N/N=C(\C#N)C(=O)c2ccsc2)cc1	nt	nt	8	nt	16	-1
COc1ccc(OC)c(NC(=O)COC(=O)CSc2ccc(Cl)cc2)c1	18*	9	-18	5	-43	-16
CCSc1nc2ccccc2c(=O)n1Cc1ccc(F)cc1	nt	10	-11	nt	-27	-6
COc1cccc(OC)c1C(=O)N1CCN(Cc2ccc3c(c2)OCO3)CC1	8	1	7	3	22	-2
O=C(Nc1ccc(S(=O)(=O)Nc2ccc(Cl)cc2)cc1)C1CCCO1 (centres undefined)	40*	-13	7	-2	-3	13
COc1ccc(C2NCCC3(O)CCCCC23)c(OC)c1OC (centres undefined)	35*	4	-14	0	-1	2
CC(=O)NC(c1ccc([N+](=O)[O-])cc1)c1c(O)ccc2ccccc12 (centres undefined)	nt	-2	7	nt	4	16
CS(=O)(=O)N(Cc1ccccc1)c1ccc(C(=O)NCc2ccccc2)cc1	44*	-2	-5	1	-5	-22
Cc1ccc(C)c(C(=O)CSc2nnc(C)s2)c1	nt	1	-9	nt	3	7
CCCn1c(SCC(=O)Nc2ccccc2C(=O)OC)nc2c1c(=O)n(C)c(=O)n2C	23	-2	3	3	-8	0
O=C(Cc1ccc(Br)cc1)Nc1ncc([N+](=O)[O-])s1	nt	nt	50*	nt	-2	62*
O=C1N(c2cccc3ccccc23)C(c2ccccc2)N2CCCN12 (centres undefined)	20*	-6	10	0	nt	14
SMILES	Measles CPE	NPY Y1 blocker	NPY-Y1 PAM-ag	NPY-Y2 antag	Rad51 HR inh	NPY2 pot ag
O=C1C2CCCN2C(c2ccc(F)cc2)N1c1nccs1 (centres undefined)	33*	0	12	2	6	-7
CC(NC(=O)Cn1ncc(Cl)c(Cl)c1=O)C12CC3CC(CC(C3)C1)C2 (centres undefined)	0	-16	82*	2	11	72*
CCOC(=O)N1CCC(NC(=O)c2cc(C(=O)NCc3cccc(Cl)c3)ccc2CO)CC1	39*	-4	-3	2	-1	9
Cc1cc(=O)oc2cc(Oc3ccc([N+](=O)[O-])cc3[N+](=O)[O-])ccc12	9	2	-16	4	7	13
COc1ccc(OC)c(C2=Nn3c(nnc3C3CCCCC3)SC2)c1	6	4	-34	4	-5	-5
Cc1cc(C)n(-c2ccc(C(=O)NC3=NCCS3)cc2)n1	35*	0	3	0	-3	4
CCOc1ccc2nc(NC(=O)CSc3nc4c(c(=O)n(C)c(=O)n4C)n3C(C)C)sc2c1	2	1	2	7	nt	12
O=C(Nc1nccs1)c1cc(-c2ccccc2)nc2ccccc12	40*	7	-16	1	2	-17
S=c1[nH]nc(-c2ccccc2)n1/N=C/c1ccc(-c2ccccc2Cl)o1	70*	2	4	1	nt	9
CC(C)N(Cc1ccccc1)C(=O)COC(=O)/C=C/c1cnc2ccccc2n1	nt	7	7	nt	-3	-3
CCS(=O)(=O)Nc1cccc(C2=NN(S(=O)(=O)CC)C(c3ccccc3)C2)c1 (centres undefined)	nt	-3	1	nt	-2	-2
CCOC(=O)Cn1c(=O)oc2cc(S(=O)(=O)NCCc3ccc(C)cc3)ccc21	22	3	-10	13	-6	-13
CN1CCN(CCCNC(=O)c2ccc(CSCc3cccc(Cl)c3)o2)CC1	5	0	-6	2	-2	1
CN(C)/C=C/C1=C([N+](=O)[O-])C(c2cccc([N+](=O)[O-])c2)NC(=O)N1 (centres undefined)	nt	nt	21	nt	7	-11
COc1ccc(C(C)=O)cc1Cn1cnc2c(cnn2C)c1=O	nt	nt	-23	nt	-2	-6
Cc1cccc(CSc2nnnn2-c2ccccc2)c1	69*	3	8	4	1	-16
C[C@H]1O[C@@H](O[C@H]2[C@@H](O)C[C@H](O[C@H]3[C@@H](O)C[C@H](O[C@H]4CC[C@@]5(C)[C@H](CC[C@@H]6[C@@H]5C[C@@H](O)[C@]5(C)[C@@H](C7=CC(=O)OC7)CC[C@]65O)C4)O[C@@H]3C)O[C@@H]2C)C[C@H](O)[C@@H]1O	-1	49*	-88	53*	3	-22
CCCNC(=O)c1cccc(C(F)(F)F)c1	27*	5	-3	5	2	-31
Cc1ccc(NC(=O)ON=C2CCCC2)cc1	43*	6	-2	3	-8	9
Cn1c(=O)c2c(nc(SCCN3CCOCC3)n2Cc2cccc3ccccc23)n(C)c1=O	98*	5	10	4	0	-16
COc1ccc(CN(CCC(c2ccccc2)c2ccco2)C(=O)c2ccco2)cc1 (centres undefined)	19	13	-38	5	-6	0
COc1cc(C2Nc3ccccc3C(=O)N2c2ccc3c(c2)OCCO3)ccc1OCC(C)C (centres undefined)	9	-8	18	2	-3	-6
N#Cc1c(NC(=O)c2cnccn2)sc2c1CCCC2	11	-3	-27	3	nt	5
CC(CNCC1CCCO1)COc1cccc2ccccc12 (centres undefined)	7	3	-1	4	-2	0
COC(=O)c1ccc(N2C(=O)CC(N(C)CCc3ccc(OC)c(OC)c3)C2=O)cc1 (centres undefined)	138*	-12	10	-1	12	-1
Cc1ccc(NC(=O)c2c(C)nn(-c3ccccc3)c2Cl)c(C)c1	17	9	12	1	8	-8
